The values below come from ChEMBL document CHEMBL4477203 (J Med Chem, 2016).

The structures appear in SMILES notation. pEC50, pKi: −log10 of the molar value.

In assay [1] the target is T1, Neuropeptide Y receptor type 4 (Homo sapiens, UniProt P50391). Description: Agonist activity at human NPY Y4 receptor expressed in CHO cells co-expressing Gqi5-mtAEQ assessed as induction of calcium mobilization by aequorin luminescence assay. The class given is functional, cell-based. In a few lines: (§1)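 Luminescence was integrated as area under the curve and normalized to the response to 1 µM PP. Data are means ± SEM of at least 3 independent experiments, each run in triplicate.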
T1 sequence (P50391 whole entry): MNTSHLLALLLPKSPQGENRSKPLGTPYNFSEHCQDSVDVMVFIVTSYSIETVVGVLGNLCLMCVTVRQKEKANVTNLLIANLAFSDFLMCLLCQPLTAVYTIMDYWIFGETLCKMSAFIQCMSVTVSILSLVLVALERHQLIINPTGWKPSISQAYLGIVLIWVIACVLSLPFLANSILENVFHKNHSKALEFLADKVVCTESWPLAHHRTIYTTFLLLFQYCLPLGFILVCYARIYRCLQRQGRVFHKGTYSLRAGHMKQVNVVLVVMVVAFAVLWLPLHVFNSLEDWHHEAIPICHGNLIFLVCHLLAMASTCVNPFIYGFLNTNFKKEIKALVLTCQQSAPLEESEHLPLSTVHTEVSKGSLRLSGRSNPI
For orientation: Calcium flux is commonly read through the fluorescence of an indicator in the cells.

For assay [2], the target named is T1, Neuropeptide Y receptor type 4. Description: Intrinsic activity at human NPY Y4 receptor expressed in CHO cells co-expressing Gqi5-mtAEQ assessed as induction of calcium mobilization by aequorin luminescence assay relative to pancreatic polypeptide. The class given is functional, cell-based. In a few lines:
as §1

For assay [3] the target is unchanged. Nature of the assay: Agonist activity at human NPY Y4 receptor expressed in HEK293 cells co-expressing CRE-Luc gene assessed as inhibition of forskolin stimulated luciferase activity after 4.5 hrs by luminescence assay. The class given is functional, cell-based. In short, it runs like this: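 HEK293 cells stably co-transfected with a CRE-controlled firefly luciferase reporter and hY4R, tested in phenol-red-free DMEM, pH 7.4. The maximal inhibition by PP was set to 0% activity (α = 1.0). Data are means ± SEM of at least 3 experiments in triplicate.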

Assay [4] addresses T2, Neuropeptide Y receptor type 1 (Homo sapiens, UniProt P25929).
T2 sequence (P25929 whole entry): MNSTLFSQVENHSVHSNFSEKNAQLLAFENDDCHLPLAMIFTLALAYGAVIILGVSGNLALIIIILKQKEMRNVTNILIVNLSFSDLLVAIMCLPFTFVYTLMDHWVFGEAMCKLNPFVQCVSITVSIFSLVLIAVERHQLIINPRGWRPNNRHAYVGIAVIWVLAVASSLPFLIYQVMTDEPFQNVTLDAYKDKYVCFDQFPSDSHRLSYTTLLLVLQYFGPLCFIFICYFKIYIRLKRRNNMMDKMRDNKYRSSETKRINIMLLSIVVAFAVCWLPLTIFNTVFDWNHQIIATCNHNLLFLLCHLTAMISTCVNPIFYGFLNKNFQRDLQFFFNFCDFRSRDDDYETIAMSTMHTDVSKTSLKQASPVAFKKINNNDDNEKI
Description: Displacement of [3H]UR-MK136 from human NPY Y1 receptor expressed in human MCF7 cells by liquid scintillation counting. The class given is cell-based. On the technique in general: In a radioligand displacement assay an active substance lowers the binding of a labelled ligand.

The target of assay [5] is T3, Neuropeptide Y receptor type 2 (Homo sapiens, UniProt P49146).
T3 sequence (P49146 whole entry): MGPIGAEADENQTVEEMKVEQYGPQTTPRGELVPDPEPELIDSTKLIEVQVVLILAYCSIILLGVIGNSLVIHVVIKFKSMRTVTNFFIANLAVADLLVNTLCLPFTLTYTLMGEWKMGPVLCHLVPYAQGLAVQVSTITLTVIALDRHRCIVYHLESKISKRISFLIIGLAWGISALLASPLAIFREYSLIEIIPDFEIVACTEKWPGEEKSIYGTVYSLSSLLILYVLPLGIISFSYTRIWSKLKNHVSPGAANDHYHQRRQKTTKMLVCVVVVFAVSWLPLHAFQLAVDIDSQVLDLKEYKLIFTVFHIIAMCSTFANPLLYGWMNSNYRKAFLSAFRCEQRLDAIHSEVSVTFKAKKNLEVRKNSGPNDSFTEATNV
Description: Displacement of [3H]propionyl-pNPY from human NPY Y2 receptor expressed in CHO cells co-expressing Gqi5-mtAEQ after 90 mins by liquid scintillation counting. The class given is cell-based. In a few lines: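 Adherent CHO-hY2R-Gqi5-mtAEQ cells in buffer I with 1% BSA and 0.1 mg/mL bacitracin at 22 °C. […] Incubation was 90 min, followed by two ice-cold washes, lysis and scintillation counting.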

Assay [6] has as its target T1, Neuropeptide Y receptor type 4. Description: Displacement of [3H]18 from human NPY Y4 receptor expressed in CHO cells co-expressing Gqi5-mtAEQ after 90 mins by liquid scintillation counting. The class given is cell-based.
In assay [7] the target is T4, Neuropeptide Y receptor type 5 (Homo sapiens, UniProt Q15761).
T4 sequence (Q15761 whole entry): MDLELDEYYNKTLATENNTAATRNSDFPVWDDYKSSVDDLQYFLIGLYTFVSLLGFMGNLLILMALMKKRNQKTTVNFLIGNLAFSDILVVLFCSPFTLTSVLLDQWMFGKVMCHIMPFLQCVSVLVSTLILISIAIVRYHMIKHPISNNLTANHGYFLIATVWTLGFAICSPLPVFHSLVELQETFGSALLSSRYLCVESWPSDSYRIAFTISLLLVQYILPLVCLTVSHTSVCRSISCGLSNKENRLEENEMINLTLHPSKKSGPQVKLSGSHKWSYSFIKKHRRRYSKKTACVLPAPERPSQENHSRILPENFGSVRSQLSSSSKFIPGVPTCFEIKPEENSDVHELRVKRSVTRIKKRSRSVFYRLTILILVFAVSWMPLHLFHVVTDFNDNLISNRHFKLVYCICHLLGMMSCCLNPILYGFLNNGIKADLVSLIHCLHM
Nature of the assay: Displacement of [3H]propionyl-pNPY from human NPY Y5 receptor expressed in human HEC1b cells after 120 mins by liquid scintillation counting. The class given is cell-based. In a few lines:
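Adherent HEC-1B-hY5 cells in buffer II with 1% BSA and 0.1 mg/mL bacitracin at 22 °C. […] Incubation was 120 min, followed by ice-cold washes, lysis and scintillation counting.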

Assay [8] addresses T1, Neuropeptide Y receptor type 4. Description: Binding affinity to human NPY Y4 receptor expressed in CHO cells co-expressing Gqi5-mtAEQ assessed as apparent association rate constant after 2 to 180 mins by liquid scintillation counting. The note with it: tested as the 3H-labelled form. The class given is cell-based. In short, it runs like this:
(§2)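 Adherent CHO-hY4-Gqi5-mtAEQ cells (about 90% confluent) in buffer I with 1% BSA and 0.1 mg/mL bacitracin at 22 °C. Tritiated radioligand was applied at 1.5 nM for 2–180 min. Wells were washed twice with ice-cold buffer I, lysed and counted. kobs was taken from ln[Beq/(Beq-Bt)] versus time. Data are means of 3 experiments in triplicate.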

The target is the same in assay [9]. Nature of the assay: Binding affinity to human NPY Y4 receptor expressed in CHO cells co-expressing Gqi5-mtAEQ assessed as fast dissociation rate constant preincubated for 2 hrs followed by addition of (2R,7R)-Diaminooctanedioyl-bis(Tyr-Arg-Leu-Arg-Tyr-amide)Hexa(hydrotrifluoroacetate) by liquid scintillation counting. The class given is cell-based. The settings on record: tested as the 3H-labelled form.

Assay [10] has the same target. Nature of the assay: Binding affinity to human NPY Y4 receptor expressed in CHO cells co-expressing Gqi5-mtAEQ assessed as time required for complete association by liquid scintillation counting. The class given is cell-based. The settings on record: tested as the 3H-labelled form. In short, it runs like this:
as §2

For assay [11] the target is unchanged. Nature of the assay: Binding affinity to human NPY Y4 receptor expressed in CHO cells co-expressing Gqi5-mtAEQ assessed as fast dissociation half life t1/2(1) at 1.5 uM incubated for 2 hrs in presence of 200-fold excess of (2R,7R)-Diaminooctanedioyl-bis(Tyr-Arg-Leu-Arg-Tyr-amide)Hexa(hydrotrifluoroacetate) by liquid scintillation counting. The class given is cell-based. The note with it: tested as the 3H-labelled form.

The target is the same in assay [12]. Nature of the assay: Binding affinity to human NPY Y4 receptor expressed in CHO cells co-expressing Gqi5-mtAEQ assessed as slow dissociation half life t1/2(2) at 1.5 uM incubated for 2 hrs in presence of 200-fold excess of (2R,7R)-Diaminooctanedioyl-bis(Tyr-Arg-Leu-Arg-Tyr-amide)Hexa(hydrotrifluoroacetate) by liquid scintillation counting. The class given is cell-based. The settings on record: tested as the 3H-labelled form.

For assay [13] the target is unchanged. Nature of the assay: Binding affinity to human NPY Y4 receptor expressed in CHO cells co-expressing Gqi5-mtAEQ assessed as slow dissociation constant at 1.5 uM incubated for 2 hrs in presence of 200-fold excess of (2R,7R)-Diaminooctanedioyl-bis(Tyr-Arg-Leu-Arg-Tyr-amide)Hexa(hydrotrifluoroacetate) by liquid scintillation counting. The class given is cell-based. The settings on record: tested as the 3H-labelled form.

A word on the pEC50: it is the negative decadic logarithm of the EC50, by convention in mol/L. As a reminder, the pKi is the Ki on a negative log10 scale, so that one unit is a factor of ten.

With `CCC(=O)N[C@@H](CCCC[C@H](N)C(=O)N[C@@H](Cc1ccc(O)cc1)C(=O)N[C@@H](CCCNC(=N)N)C(=O)N[C@@H](CC(C)C)C(=O)N[C@@H](CCCNC(=N)N)C(=O)N[C@@H](Cc1ccc(O)cc1)C(N)=O)C(=O)N[C@@H](Cc1ccc(O)cc1)C(=O)N[C@@H](CCCNC(=N)N)C(=O)N[C@@H](CC(C)C)C(=O)N[C@@H](CCCNC(=N)N)C(=O)N[C@@H](Cc1ccc(O)cc1)C(N)=O`, the results for the pEC50 in [1] and in [3] were 7.85 and 8.40, respectively. For the same compound, the Intrinsic activity in [2] was found to be 0.76. The pKi in [4] is 6.40; in [5], 6.38; in [6] it was 9.49; in assay [7] it was 6.15. Moreover, the values for the K in assay [8], in [9] and in [13] were 0.0467 min⁻¹, 0.0329 min⁻¹ and 0.0085 min⁻¹, respectively. Besides, the TIME in assay [10] is 1.67 h. The T1/2 was 0.352 h in [11] and 4.82 h in assay [12].
